The source of these data is ChEMBL document CHEMBL4406801, “Novel Human Aminopeptidase N Inhibitors: Discovery and Optimization of Subsite Binding Interactions” (J Med Chem, 2019).

≈ marks a conversion by molar mass, not a printed value. Calls of active or inactive are those of the source.

In series [1] the target is T1, Aminopeptidase N (Homo sapiens, UniProt P15144). Put plainly: Inhibition of soluble human APN ectodomain stably expressed in HEK293 GnTI(-) cells using H-Leu-NHMec as substrate preincubated for 10 mins followed by substrate addition and measured for 1 hr by spectrofluorimetric method. The conditions noted are these: read-out: Ki(app).
T1 sequence (P15144 whole entry, the tested form may be a part): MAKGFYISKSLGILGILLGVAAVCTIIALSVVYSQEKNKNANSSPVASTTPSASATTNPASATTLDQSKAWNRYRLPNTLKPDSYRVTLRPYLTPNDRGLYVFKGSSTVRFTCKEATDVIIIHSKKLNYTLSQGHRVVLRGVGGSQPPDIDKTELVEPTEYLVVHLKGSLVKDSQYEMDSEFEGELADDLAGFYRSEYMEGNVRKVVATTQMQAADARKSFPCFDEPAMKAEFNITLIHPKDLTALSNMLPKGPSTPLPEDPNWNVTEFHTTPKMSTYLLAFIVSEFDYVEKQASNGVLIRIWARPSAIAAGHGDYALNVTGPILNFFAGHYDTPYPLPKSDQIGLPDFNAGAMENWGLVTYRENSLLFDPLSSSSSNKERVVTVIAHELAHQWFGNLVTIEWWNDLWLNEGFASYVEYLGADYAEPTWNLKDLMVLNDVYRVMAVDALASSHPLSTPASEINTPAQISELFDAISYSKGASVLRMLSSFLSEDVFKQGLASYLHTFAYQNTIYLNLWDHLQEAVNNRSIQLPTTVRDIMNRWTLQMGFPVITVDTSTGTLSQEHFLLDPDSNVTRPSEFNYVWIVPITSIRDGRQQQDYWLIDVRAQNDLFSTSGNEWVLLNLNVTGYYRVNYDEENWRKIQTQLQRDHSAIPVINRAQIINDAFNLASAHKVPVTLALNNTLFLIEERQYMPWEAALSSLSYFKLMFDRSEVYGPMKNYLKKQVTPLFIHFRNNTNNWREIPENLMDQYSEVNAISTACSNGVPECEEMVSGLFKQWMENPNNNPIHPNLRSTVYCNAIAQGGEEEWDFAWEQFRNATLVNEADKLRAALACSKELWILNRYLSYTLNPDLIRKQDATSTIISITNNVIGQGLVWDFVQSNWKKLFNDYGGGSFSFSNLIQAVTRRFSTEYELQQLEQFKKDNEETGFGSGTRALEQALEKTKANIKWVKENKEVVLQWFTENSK
Series [2] concerns the target Neutrophil collagenase (Homo sapiens) (UniProt P22894). Put plainly: Inhibition of MMP8 (unknown origin) using QF-24 as substrate preincubated for 1 hr followed by substrate addition and measured at 1 min interval for 1 hr by fluorescence assay.
Series [3] has as its target Matrix metalloproteinase-9 (Homo sapiens, UniProt P14780). Put plainly: Inhibition of MMP9 (unknown origin) using QF-24 as substrate preincubated for 1 hr followed by substrate addition and measured at 1 min interval for 1 hr by fluorescence assay.
Series [4] has as its target 72 kDa type IV collagenase (Homo sapiens, UniProt P08253). The experiment in a line: Inhibition of MMP2 (unknown origin) using QF-24 as substrate preincubated for 1 hr followed by substrate addition and measured at 1 min interval for 1 hr by fluorescence assay.
Series [5] in a line: Inhibition of Plasmodium falciparum M1 aminopeptidase. The note with it: read-out: Ki(app).
The target of series [6] is T2, Matrilysin (Homo sapiens) (UniProt P09237).
T2 sequence (whole entry): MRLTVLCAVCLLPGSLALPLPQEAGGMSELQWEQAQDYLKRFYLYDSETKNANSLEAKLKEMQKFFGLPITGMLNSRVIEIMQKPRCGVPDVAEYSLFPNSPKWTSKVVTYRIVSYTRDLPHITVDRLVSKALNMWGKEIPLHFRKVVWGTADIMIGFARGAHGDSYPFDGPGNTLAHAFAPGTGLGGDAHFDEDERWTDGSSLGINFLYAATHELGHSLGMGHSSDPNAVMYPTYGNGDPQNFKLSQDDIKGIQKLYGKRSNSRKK
The experiment in a line: Inhibition of MMP7 (unknown origin) using QF-24 as substrate preincubated for 1 hr followed by substrate addition and measured at 1 min interval for 1 hr by fluorescence assay.

Series [7] addresses T1, Aminopeptidase N. The experiment in a line: Potency index, ratio of tosedostat Ki(app) to test compound Ki(app) for soluble human APN ectodomain stably expressed in HEK293 GnTI(-) cells. The class given is cell-based.
The target in series [8] is T1, Aminopeptidase N. The experiment in a line: Potency index, ratio of bestatin Ki(app) to test compound Ki(app) for soluble human APN ectodomain stably expressed in HEK293 GnTI(-) cells. The class given is cell-based.
Series [9] can be described thus: Cytotoxicity against human AD293 cells measured after 72 hrs by celltitre-blue assay. Format: cell-based.
Series [10] is described as follows: Intrinsic clearance in human liver microsomes assessed per mg protein at 1 uM in presence of NADPH. Format: ADME, Microsome. The conditions noted are these: read-out: CLH. For orientation: Liver microsomes are vesicles of endoplasmic reticulum, rich in cytochrome P450 enzymes.
Series [11] can be described thus: Partition coefficient, log D of compound at pH 7.4 by HPLC analysis. Format: physicochemical. The conditions noted are these: octanol/water. The procedure, abridged:
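LogD at pH 7.4 estimated by a chromatographic method.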

Series [12] is described as follows: Kinetic solubility of the compound in 0.01 M HCl at pH 2 after 30 mins by nephelometry. Format: physicochemical. The note with it: read-out: Kinetic_solubility. A digest of the protocol:
(§1)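 Kinetic solubility read by nephelometry under pH 2 (stomach-like) and pH 6.5 (upper fasted small intestine-like) conditions.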

The nature of series [13]: Half life in human liver microsomes at 1 uM in presence of NADPH. Format: ADME, Microsome.
The nature of series [14]: Intrinsic clearance in mouse liver microsomes assessed per mg protein at 1 uM in presence of NADPH. Format: ADME, Microsome. The conditions noted are these: read-out: CLH.
Series [15] is described as follows: Half life in human plasma at 1000 ng/ml by LC-MS analysis. The class given is ADME, cell-free.
Series [16] in a line: Kinetic solubility of the compound in phosphate buffer at pH 6.5 after 30 mins by nephelometry. The class given is physicochemical. The conditions noted are these: read-out: Kinetic_solubility. A digest of the protocol:
as §1

Series [17] can be described thus: Half life in mouse liver microsomes at 1 uM in presence of NADPH. Format: ADME, Microsome.
Series [18] in a line: Half life in Swiss mouse plasma at 1000 ng/ml by LC-MS analysis. The class given is ADME, cell-free.
Series [19] is described as follows: Solubility of the compound in methanol. Format: physicochemical.

Chain of Matrix metalloproteinase-9 (P14780 whole entry): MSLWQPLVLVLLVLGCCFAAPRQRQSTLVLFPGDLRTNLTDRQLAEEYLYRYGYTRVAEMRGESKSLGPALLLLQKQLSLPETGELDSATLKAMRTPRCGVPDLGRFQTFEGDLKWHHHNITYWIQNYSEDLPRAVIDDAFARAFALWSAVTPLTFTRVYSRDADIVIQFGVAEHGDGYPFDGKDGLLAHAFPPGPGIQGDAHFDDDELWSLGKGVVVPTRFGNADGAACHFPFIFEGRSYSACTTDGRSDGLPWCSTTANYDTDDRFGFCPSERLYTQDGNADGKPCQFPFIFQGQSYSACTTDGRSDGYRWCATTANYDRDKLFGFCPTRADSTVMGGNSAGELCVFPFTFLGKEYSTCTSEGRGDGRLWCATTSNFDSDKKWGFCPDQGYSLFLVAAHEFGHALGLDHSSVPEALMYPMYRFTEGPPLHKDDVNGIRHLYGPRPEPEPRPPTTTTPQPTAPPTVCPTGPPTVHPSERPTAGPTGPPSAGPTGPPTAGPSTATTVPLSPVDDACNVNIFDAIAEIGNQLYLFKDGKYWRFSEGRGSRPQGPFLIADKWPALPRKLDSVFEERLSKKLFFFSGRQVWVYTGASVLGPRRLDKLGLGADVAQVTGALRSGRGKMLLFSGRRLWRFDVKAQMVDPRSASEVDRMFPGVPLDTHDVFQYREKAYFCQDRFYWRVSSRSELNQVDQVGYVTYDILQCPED
Chain of Neutrophil collagenase (Homo sapiens) (P22894 101-467 limits assumed): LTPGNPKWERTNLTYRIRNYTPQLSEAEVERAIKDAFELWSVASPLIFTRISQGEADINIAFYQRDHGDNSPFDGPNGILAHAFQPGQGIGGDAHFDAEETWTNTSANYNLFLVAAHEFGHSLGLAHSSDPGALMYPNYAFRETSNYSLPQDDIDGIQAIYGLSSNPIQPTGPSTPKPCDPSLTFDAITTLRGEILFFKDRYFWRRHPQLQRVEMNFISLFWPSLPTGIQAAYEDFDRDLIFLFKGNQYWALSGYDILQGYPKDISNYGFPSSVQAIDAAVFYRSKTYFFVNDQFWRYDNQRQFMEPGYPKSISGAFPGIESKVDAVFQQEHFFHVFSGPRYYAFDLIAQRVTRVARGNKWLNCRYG
Chain of 72 kDa type IV collagenase (P08253 whole entry): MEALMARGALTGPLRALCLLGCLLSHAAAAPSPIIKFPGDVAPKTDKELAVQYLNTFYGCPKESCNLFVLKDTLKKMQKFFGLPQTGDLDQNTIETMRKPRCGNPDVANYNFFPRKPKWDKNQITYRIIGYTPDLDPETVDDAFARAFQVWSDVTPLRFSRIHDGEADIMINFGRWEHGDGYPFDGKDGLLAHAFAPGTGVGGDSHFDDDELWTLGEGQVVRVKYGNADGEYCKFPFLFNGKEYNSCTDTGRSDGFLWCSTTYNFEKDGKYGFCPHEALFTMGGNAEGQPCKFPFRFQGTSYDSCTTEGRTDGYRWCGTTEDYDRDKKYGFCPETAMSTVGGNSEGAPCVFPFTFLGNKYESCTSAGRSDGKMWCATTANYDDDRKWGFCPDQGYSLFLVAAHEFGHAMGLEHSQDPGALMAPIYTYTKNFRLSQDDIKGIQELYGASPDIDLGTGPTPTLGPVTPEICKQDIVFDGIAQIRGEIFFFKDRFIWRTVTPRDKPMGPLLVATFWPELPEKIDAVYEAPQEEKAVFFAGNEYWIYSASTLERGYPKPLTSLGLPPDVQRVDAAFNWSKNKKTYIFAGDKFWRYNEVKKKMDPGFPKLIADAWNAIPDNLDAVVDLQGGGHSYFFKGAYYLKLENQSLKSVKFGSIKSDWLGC

On to `O=C(NO)C(NCc1ccc(F)c(O)c1)c1ccc(-c2cc(F)c(F)c(F)c2)cc1` (stereo not drawn), for which, at Aminopeptidase N [1], the Ki was more than 1000 µM.

As usually defined, the IC50 is the concentration needed to halve the response being measured. A low value points to greater potency in that assay. With `CC(C)C[C@@H](C(=O)N[C@H](C(=O)OC1CCCC1)c1ccccc1)[C@H](O)C(=O)NO` [TOSEDOSTAT], the inhibition result in [2] and in series [6] was “Active” throughout. Further, the IC50 in series [3] is 1.5 µM; in series [4], 0.19 µM. In addition, the Ki on Aminopeptidase N [1] is 1.18 µM; in [5] it was 6.15 µM.

`CC(C)(C)C(=O)NC(C(=O)NO)c1ccc(-c2cc(F)c(F)c(F)c2)cc1` (stereo not drawn): the inhibition result in series [2] and in series [6] was “inactive” each time. Moreover, the values for the Ki (on Aminopeptidase N [1]; in series [5]) were 0.118 µM and 0.331 µM, respectively. Also, the Ratio Ki(app) at Aminopeptidase N [7] and on Aminopeptidase N [8] was 10 to 20 in each case.

Broadly, the CC50 is the concentration giving 50% cytotoxicity. One may read the logD as the decadic logarithm of the distribution of all forms, ionised or not, between an organic phase and buffer at a given pH. Read a high logD as higher lipophilicity. The half-life is the time needed for the level to fall by half in the phase considered. With `CS(=O)(=O)Nc1ccc(C(=O)NC(C(=O)NO)c2ccc(-c3cc(F)c(F)c(F)c3)cc2)cc1` (stereo not drawn), the inhibition entry in series [2] and in [6] was “inactive” throughout. Also, the IC50 in [3] was more than 100 µM; in series [4], 1.3 µM. In addition, on Aminopeptidase N [1], the Ki stood at 0.0045 µM. The CC50 at 72 h in [9] came to 41 µM. In addition, the microsomal CLint at 1 µM in series [10] and in series [14] was less than 7 µL/min/mg throughout. In series [11], this molecule came in with a logD of 2.8. The solubility kinetic at 0.5 h in series [12] and in [16] was 12.5 to 25 µg/mL (≈ 25.3 to 50.7 µM) in each case. For the same molecule, the half-life at 1 µM in series [13] and in series [17] was more than 4.17 h throughout. The half-life at 1000 ng/ml in series [15] and in series [18] was more than 17 h each time. On Aminopeptidase N [8], the Ratio Ki(app) amounted to 527.

Regarding `O=C(Cc1ccc(O)c(O)c1)NC(C(=O)NO)c1ccc(-c2cc(F)c(F)c(F)c2)cc1` (stereo not drawn), the solubility result in series [19] is given as “Insoluble”.

Take `O=C(NC(C(=O)NO)c1ccc(-c2cc(F)c(F)c(F)c2)cc1)c1ccc(O)c(O)c1` (stereo not drawn): the solubility entry in series [19] is on record as “Insoluble”.

On to `NS(=O)(=O)Nc1ccc(C(=O)NC(C(=O)NO)c2ccc(-c3cc(F)c(F)c(F)c3)cc2)cc1` (stereo not drawn), for which the inhibition entry in series [2] and in series [6] was “inactive” each time. Moreover, the IC50 in series [3] was more than 100 µM; in series [4], 2.1 µM. Also, the Ki at Aminopeptidase N [1] was determined as 0.0082 µM. The molecule further yielded a CC50 at 72 h in [9] of 149 µM. Further, the microsomal CLint at 1 µM in series [10] and in series [14] was less than 7 µL/min/mg throughout. In addition, the logD in series [11] was found to be 2.6. Moreover, the solubility kinetic at 0.5 h in [12] lay within 6.3 to 12.5 µg/mL (≈ 12.7 to 25.3 µM); in series [16] it was 12.5 to 25 µg/mL (≈ 25.3 to 50.6 µM). Also, the half-life at 1 µM in series [13] and in series [17] was more than 4.17 h each time. In addition, the half-life at 1000 ng/ml in series [15] and in series [18] was more than 17 h throughout.

On to `CC(C)C[C@H](NC(=O)[C@@H](O)[C@H](N)Cc1ccccc1)C(=O)O` [UBENIMEX], for which the Ki in [5] came to 1.53 µM.

For the molecule `O=C(Cc1ccc(O)c(F)c1)NC(C(=O)NO)c1ccc(-c2cc(F)c(F)c(F)c2)cc1` (stereo not drawn), the solubility entry in series [19] is on record as “Insoluble”.

As for `COC(=O)C(NC(=O)CC(=O)O)c1ccc(-c2cc(F)c(F)c(F)c2)cc1` (stereo not drawn), in [19], the solubility result was “Insoluble”.

In the case of `O=C(Cc1ccc(O)cc1)NC(C(=O)NO)c1ccc(-c2cc(F)c(F)c(F)c2)cc1` (stereo not drawn), in series [19], the solubility entry is “Insoluble”.

On to `CNC(=O)[C@@H](NC(=O)[C@H](CC(C)C)[C@H](O)C(=O)NO)C(C)(C)C`, for which the inhibition entry in series [2] and in series [6] was “Active” in each case.

For the molecule `O=C(Cc1ccc(F)c(O)c1)NC(C(=O)NO)c1ccc(-c2cc(F)c(F)c(F)c2)cc1` (stereo not drawn), the solubility result in [19] is “Insoluble”.
